Screening results from PubChem.
Sampled rows, rich in hits. Any-hit rate of the full collection: about 3.7%.
F508del corr: CFTR F508del correction in bronchial cells. actives 0.36% (n = 350,000). activity (quench increase), % at 7.58 µM. CFBE cells, YFP halide quenching; stimulated with forskolin plus potentiator P3; % fluorescence drop versus neutral controls;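 active = mean added fluorescence quench of at least 8% versus neutral control, with both replicates also reaching 8%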;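 note: cells transiently co-express mutant CFTR-F508del with the halide-sensitive YFP; corrector assay measuring rescue of mutant channel to the surface after 24 h compound exposure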
DENV2 CPE: inhibitors of DENV2 cytopathic effect. CPE inhibition, % at 9.99 µM. AID 651640. DENV2-infected cells, cytopathic effect rescue, plate reader. actives 1.7% (n = 350,000); in the data active = CPE inhibition above about 20%, passing the limit was not always enough; tested in BHK-21 cells;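 note: 0% = median of neutral control wells and 100% = median of positive control wells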
FGF22 binding: binders of recombinant human FGF22 by thermal shift; Q9HCT0; SYPRO orange fluorescence; percent of sucrose octasulfate shift, DMSO zero; activity (Tm shift, normalised), % at 9.99 µM; actives 1.5% (n = 340,000); AID 651658;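 active = mean Tm shift, scaled 0 neutral to 100 positive control, at about 1.3% or above, every replicate too, limit read from the data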
Target sequence (Q9HCT0 whole entry, looked up): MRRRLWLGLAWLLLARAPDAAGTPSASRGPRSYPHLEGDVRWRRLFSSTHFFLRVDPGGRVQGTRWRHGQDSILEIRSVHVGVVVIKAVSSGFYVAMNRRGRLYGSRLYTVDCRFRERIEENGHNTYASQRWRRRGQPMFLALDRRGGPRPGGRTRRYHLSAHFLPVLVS
E-sel inducer: induces E-selectin expression in human endothelial cells. activation, % at 7.58 µM. AID 686992. actives 0.37% (n = 260,000). P16581. HUVEC E-selectin immunofluorescence imaging; normalized: neutral wells 0, TNF-alpha wells 100;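 active = mean E-selectin-positive cell signal at least 10% of the positive control, reached in at least 60% of replicates, without over 20% cell loss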
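Read-out: % PE-positive cells | Test system: HUVEC | Doses: One compound dose added by pin transfer | Buffer or medium: EGM-2 over gelatin coat | Signal: Immunofluorescence imaging | Benchmarks: TNF-alpha, DMSO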
ERAP1 inh: blocks human ERAP1 aminopeptidase activity; Q9NZ08; recombinant ERAP1, Leu-AMC fluorescence, 60 min; inhibition, % at 10.7 µM; actives 0.15% (n = 340,000); AID 652197;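 active = mean replicate inhibition of at least 30%, or all replicates individually reaching that 30% level; inactive = mean below 30% and not every replicate reaching it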;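 note: 0% = neutral control wells and 100% = L-leucinethiol positive control wells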
* hit, by the source's call; ? = inconclusive; nt = not tested or not shown.

SMILES	F508del corr	DENV2 CPE	FGF22 binding	E-sel inducer	ERAP1 inh
N#CCCn1nc(-c2ccc(Br)cc2)cc1Nc1ccccc1NC(=O)C(F)(F)F	0	2	2.5*	1	-1
CC1=C(C(=O)N2CCOCC2)C(c2ccc(OC(F)F)cc2)NC(=S)N1c1ccccc1 (stereo unspecified)	1	3	43*	nt	1
CCCCCC(=O)N1C[C@H](n2cc(COC(=O)c3ccccc3)nn2)[C@@H](O)C[C@@H]1c1ccc(Cl)cc1	1	53*	0	nt	-2
Cc1ccc(S(=O)(=O)N(C)C[C@@H]2OCCCC[C@H](C)Oc3ccc(NS(=O)(=O)c4c(C)noc4C)cc3C(=O)N([C@H](C)CO)C[C@@H]2C)cc1	-3	89*	0	nt	-2
C=CCN1C(=O)c2ccccc2Sc2ccc(C(=O)NCC(OC)OC)cc21	nt	29*	0	1	0
O=Cc1ccccc1-n1cncn1	2	-23	0	0	-4
Cc1c(CC(=O)NCCC(=O)O)c(=O)oc2cc3occ(-c4ccccc4)c3cc12	-1	3	0	40*	1
CCCNC(=O)N1[C@H](C#N)[C@H](c2ccc(-c3cccc(OC)c3)cc2)[C@H]1CO	0	58*	0	0	3
CO[C@@H]1CN(C)C(=O)c2ccc(NC(=O)C3CC3)cc2OC[C@H](C)N(CC2CCOCC2)C[C@H]1C	0	0	0	0	nt
CCCCc1nn(-c2cc(Cl)ccc2OC)c2c1C(=O)CC(C)(C)C2	-2	43*	0	0	4
O=C(N[C@@H]1C=C[C@H](CC(=O)N2CCOCC2)O[C@H]1CO)c1cccc(F)c1	-2	?	0	0	0
S=C1NC2=C(CCCC2=C2SCCCS2)C(c2ccccc2)N1 (stereo unspecified)	-3	-3	0	nt	-5
C[C@@H]1CN([C@H](C)CO)C(=O)Cc2cc(NC(=O)Nc3ccc(F)cc3)ccc2O[C@H]1CN(C)C	-1	?	0	nt	-3
COc1cc(OC)cc(C(=O)NC(c2ccccc2)c2ccccc2)c1	-1	14	0	nt	2
CC(=O)N(C)C[C@@H]1Oc2cc(C#Cc3cccnc3)ccc2S(=O)(=O)N([C@@H](C)CO)C[C@@H]1C	-1	5	0	2	0
CC(C)CC#Cc1ccc2c(c1)O[C@H](CN(C)Cc1cccnc1)[C@@H](C)CN([C@H](C)CO)S2(=O)=O	-6	7	0	0	-2
COc1ccc(CC(=O)NCCc2ccc3c(c2)OCO3)cc1OC	-5	7	0	nt	3
COc1ccc2c3c(n(C)c2c1)[C@@H](CO)N(Cc1ccccc1)CC31CCN(C(=O)C2CC2)CC1	4	1	0	0	-5
CN1c2ccc(C3=CCCCC3)cc2[C@H]2[C@H](CCN2C(=O)C2CC2)[C@@H]1CO	-5	46*	nt	nt	1
O=C(Nc1cc(C(F)(F)F)ccc1N1CCCCC1)C1=COCCO1	4	-4	1.9*	nt	-2
Cc1cc(OCC(=O)NC(Cc2ccc(Cl)cc2)C(=O)O)c2c(C)c(C)c(=O)oc2c1 (stereo unspecified)	2	92*	0	nt	23
O=Cc1cccc(OCc2cn(CC(=O)c3ccc(O)cc3)nn2)c1	-2	7	0	0	-4
CC(Sc1nnc(-c2cccnc2)n1C)C(=O)N1CCOCC1 (stereo unspecified)	-3	9	0	0	31*
COc1cc(/C=C2\CCCc3c2nc2ccccc2c3C(=O)O)cc(Br)c1O	-1	17	21*	nt	5
O=S(=O)(c1ccc(F)cc1)N1CC[C@@H]2[C@@H](CO)Nc3ccc(C#Cc4cccc(F)c4)cc3[C@@H]21	1	24*	0	0	-3
SMILES	F508del corr	DENV2 CPE	FGF22 binding	E-sel inducer	ERAP1 inh
C[C@H](CO)N1C[C@H](C)[C@@H](CN(C)S(=O)(=O)c2cccs2)Oc2ccc(NS(=O)(=O)c3ccc(Cl)cc3)cc2CC1=O	-1	7	0	98*	0
C#CC[N+](C)(C)CCCCCCCCCC	nt	3	0	nt	8
COc1ccc(NC(=O)[C@H](C)NS(=O)(=O)c2ccc(NC(C)=O)cc2)cc1Cl	-1	14	0	0	-7
CN(C)CCNC(=O)c1cccc2nc3cccc(F)c3nc12	9.2*	-7	0	1	1
CC(C)CC#Cc1cnc2c(c1)C(=O)N([C@H](C)CO)C[C@H](C)[C@H](CN(C)S(C)(=O)=O)O2	-1	-4	0	0	-2
O=C(NCc1ccccc1F)C1CC(=O)N(Cc2ccco2)C1 (stereo unspecified)	-3	-4	44*	0	-2
Cc1ccc2c(c1)c1c(n2CC(O)CN2CCCCCC2)CCCC1 (stereo unspecified)	5	8	0	0	5
O=S(=O)(NCc1ccccn1)c1cc(C(F)(F)F)ccc1Cl	0	-6	43*	nt	2
O=c1c2cc(Cl)ccc2nc(-c2ccccc2)n1O	nt	7	46*	nt	6
C[C@H](O)C#Cc1cnc2c(c1)C(=O)N([C@H](C)CO)C[C@@H](C)[C@@H](CN(C)Cc1cccc(F)c1)O2	-3	-9	0	-1	-2
C[C@H]1CN([C@@H](C)CO)C(=O)c2cccc(NC(=O)c3cnccn3)c2O[C@H]1CN(C)Cc1ccc(Cl)c(Cl)c1	-3	23*	-1	8	-5
Cc1nn(CCS(=O)(=O)c2ccc(Cl)cc2)c(C)c1Br	-1	12	0	78*	nt
Cc1noc(C)c1S(=O)(=O)Nc1ccc2c(c1)C(=O)N([C@H](C)CO)C[C@H](C)[C@H](CN(C)C(=O)Nc1ccccc1)OCCCC[C@H](C)O2	-2	33*	0	0	1
O=C(Cc1ccc([N+](=O)[O-])cc1)Nc1cccc(C(F)(F)F)c1	-2	0	44*	nt	1
Cc1cccc(OC(C)C(=O)Nc2nc(-c3ccncc3)cs2)c1 (stereo unspecified)	0	106*	0	0	-1
COc1ccc(C(CCN2CCN(c3ccccc3)CC2)c2c(OC)cc(OC)c3c(-c4ccccc4)cc(=O)oc23)cc1 (stereo unspecified)	1	59*	0	nt	3
C[C@@H]1CCCCO[C@@H](CN(C)C(=O)Cc2ccccc2)[C@@H](C)CN([C@H](C)CO)C(=O)c2cc(NS(=O)(=O)c3ccccc3)ccc2O1	1	8	0	1	-1
O=C(CCc1ccccc1)Nc1ccccc1C(F)(F)F	-2	0	44*	nt	3
CCC(=O)Nc1ccc2c(c1)C(=O)N(C)[C@@H]1CC[C@H](CC(=O)N[C@@H](C)c3ccccc3)O[C@@H]1CO2	0	139*	0	0	1
Cn1cnc(S(=O)(=O)N2CC[C@@H]3[C@H](CO)Nc4ccc(C#Cc5ccc(F)cc5)cc4[C@@H]32)c1	2	27*	-1	0	-2
COc1cccc(N2CC(=O)N(c3cccc(OC)c3)CC2=O)c1	-1	5	44*	0	-4
COc1ccccc1S(=O)(=O)N[C@@H]1CC[C@@H](CCNC(=O)C2CCCC2)O[C@H]1CO	0	-9	0	0	3
COc1cc(CC(C#N)(CO)c2nc3ccccc3[nH]2)ccc1OC(F)F (stereo unspecified)	0	47*	0	nt	0
COc1ccc(-c2csc(-c3ccccc3)n2)c(OC)c1	2	-8	43*	5	-1
COC(=O)c1sc2cc([N+](=O)[O-])cc(SCC(C)C)c2c1N	nt	2	44*	nt	0
CCCC#Cc1ccc2c(c1)O[C@H](CN(C)C(=O)C1CC1)[C@H](C)CN([C@H](C)CO)S2(=O)=O	-4	2	0	0	0
O=C(NC(=S)Nc1cccc2c(O)cccc12)c1ccco1	-2	-9	-1	-1	-2
